Assay outcomes from PubChem.
In the library only some 9.4% were active in any assay of this set; here they are far more common.
Mdm2 MdmX PPI – inhibitors of human Mdm2/MdmX interaction; O15151+Q00987; SaOS-2 split-luciferase Mdm2/MdmX complementation, luminescence; inhibition, % at 8 µM; actives 3% (n = 330,000); AID 485346;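 active means inhibition of at least 50% at 8 µM in the primary screen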
Target sequence (O15151 whole entry, looked up): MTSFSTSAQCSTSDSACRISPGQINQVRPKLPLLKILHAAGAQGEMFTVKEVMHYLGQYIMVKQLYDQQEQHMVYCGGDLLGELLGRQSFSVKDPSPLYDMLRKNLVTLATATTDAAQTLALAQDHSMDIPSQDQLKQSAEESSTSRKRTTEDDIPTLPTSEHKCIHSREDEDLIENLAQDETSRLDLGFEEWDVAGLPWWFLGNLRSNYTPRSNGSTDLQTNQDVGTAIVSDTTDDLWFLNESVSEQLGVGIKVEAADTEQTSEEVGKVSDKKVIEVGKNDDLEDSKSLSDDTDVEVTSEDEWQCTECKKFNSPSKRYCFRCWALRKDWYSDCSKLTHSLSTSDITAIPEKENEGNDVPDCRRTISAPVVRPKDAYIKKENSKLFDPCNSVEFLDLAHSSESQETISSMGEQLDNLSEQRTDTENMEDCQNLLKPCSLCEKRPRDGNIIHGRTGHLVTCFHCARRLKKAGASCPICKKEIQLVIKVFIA
Target sequence (Q00987 whole entry, looked up): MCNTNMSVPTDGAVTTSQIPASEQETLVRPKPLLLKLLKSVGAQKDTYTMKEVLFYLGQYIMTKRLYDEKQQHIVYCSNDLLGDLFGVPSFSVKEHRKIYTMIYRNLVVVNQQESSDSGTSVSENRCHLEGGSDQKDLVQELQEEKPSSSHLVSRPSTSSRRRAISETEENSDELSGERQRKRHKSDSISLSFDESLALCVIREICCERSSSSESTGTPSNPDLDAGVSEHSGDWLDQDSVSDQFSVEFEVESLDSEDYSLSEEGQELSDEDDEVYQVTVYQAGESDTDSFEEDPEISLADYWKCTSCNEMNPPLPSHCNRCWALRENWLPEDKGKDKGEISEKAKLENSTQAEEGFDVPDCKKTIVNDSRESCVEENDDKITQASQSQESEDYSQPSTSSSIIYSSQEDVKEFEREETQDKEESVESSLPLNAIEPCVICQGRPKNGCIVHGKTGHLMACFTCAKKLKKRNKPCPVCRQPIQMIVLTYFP
L major viab – inhibitors of Leishmania major promastigote growth | Leishmania major promastigotes, resazurin fluorescence viability | inhibition, % at 10 µM | actives 9% (n = 200,000); in the data active means inhibition above about 50%;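 further: promastigotes grown with compound for 44 hours at 28 °C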
Beta apoptosis – beta cell apoptosis inhibition. INS-1E cytokine-induced death, ATP luminescence, 48 h; percent of positive-control rescue, neutral wells zero. protection from apoptosis, % (concentration not given with the values). actives 0.8% (n = 300,000). AID 435005;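 active means Every replicate reaches about 75%, or at least half do and their mean reaches it too, limit read from the data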;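 further: higher means more ATP so stronger rescue from cytokine killing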
T cruzi repl – blocks replication of Trypanosoma cruzi; inhibition, % (concentration not given with the values); T. cruzi beta-gal in NIH3T3, luminescence, 90 h; actives 1.4% (n = 300,000); AID 1885;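 active means mean inhibition across valid replicates above about 55%, limit read from the data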;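 further: signal also drops with host cell toxicity which is not excluded here; higher percent means less beta-gal luminescence so fewer parasites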
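Read-out: Parasite load inhibition, % | Test system: Mouse NIH/3T3 fibroblasts infected with β-gal-expressing T. cruzi Tulahuen C4 | Amount: 5,000 cells/well | Medium: DMEM, 2% fetal bovine serum | Signal: GalScreen β-gal luminescence, detergent lysis, 60 min | Timing: 3 h attach, ≥90 h co-culture | Also added: Tulahuen C4 trypomastigotes, 5000/well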
SKKanGAS inh – inhibitors of SKKanGAS S. pyogenes growth in kanamycin (SK-promoter or general growth effect). BacTiter-Glo, 6 h. inhibition, % at 7.5 µM. actives 1.3% (n = 300,000). AID 1662;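 active means mean replicate score, as percent of positive control median, at least 50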;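 further: strain carries kanamycin resistance gene driven by streptokinase promoter and grows in 40 µg/ml kanamycin; loss of luminescence reflects streptokinase promoter inhibition or plain growth inhibition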
CSC inhib – blocks cancer stem cells; cancer stem cell-like cells viability, luminescence; inhibition, % at 7.5 µM; actives 1.1% (n = 300,000); in the data active means inhibition above about 75%; tested in HMLE shEcad cells
Lmaj promast 1uM – inhibitors of Leishmania major promastigote growth, repeat at 1 uM; inhibition, % at 1 µM; shares compounds with L major viab; AID 1258; actives 13% (n = 1,100); L. major promastigote growth, resazurin fluorescence, 48 h;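 active means inhibition above about 50% in both repeat tests, limit read from the data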
Of the large screens only hits and unclear results are named; the others gave an inactive call (follow-up assays come after a bar, where shown).

Cn1cccc1CNCCc1ccccc1F	L major viab 98 | Lmaj promast 1uM inactive
COC(=O)[C@@H]1C[C@]2(C(=O)O)c3ccccc3N(OOSc3ccccc3)[C@@H]2N1C(=O)OC	none (no result: L major viab)
O=C1C2CCCN2C(c2cccnc2)N1c1ccc(Cl)c(Cl)c1 (stereo unspecified)	L major viab 96 | Lmaj promast 1uM inactive
CN1C(=O)C(=Cc2ccccc2OCc2ccccc2Cl)C(=O)N(C)C1=O	L major viab 66
CC1(C)C(=O)C=C[C@]2(C)[C@H]3CC[C@@]4(C)[C@H](c5ccoc5)OC(=O)[C@H]5O[C@]54[C@]3(C)[C@H](O)C[C@@H]12	L major viab 100 | Lmaj promast 1uM 88
O=S(=O)(c1ccc(Cl)cc1)N1CCCCC1c1cccnc1 (stereo unspecified)	T cruzi repl 71
CC(C)CCOC(=O)c1c(N)n(CC2CCCO2)c2nc3ccccc3nc12 (stereo unspecified)	L major viab 100
CSc1ccc(C(=O)C2CCCN(Cc3cnc(SC)nc3)C2)cc1 (stereo unspecified)	L major viab 94
O=P(NS(=O)(=O)c1ccc(Cl)cc1)(Oc1ccccc1)Oc1ccccc1	none
CSc1ncc(CN2CCCC(C(=O)c3ccccc3SC)C2)cn1 (stereo unspecified)	none (no result: L major viab, CSC inhib)
COc1ccc(C(Nc2ccccc2)P(=O)(Oc2ccccc2)Oc2ccccc2)cc1 (stereo unspecified)	none (no result: Beta apoptosis, CSC inhib)
CCOc1cccc(CNC2CN3CCC2CC3)c1 (stereo unspecified)	L major viab 99 (no result: CSC inhib) | Lmaj promast 1uM inactive
CSc1ccc(C(=O)C2CCCN(CCCn3cccn3)C2)cc1 (stereo unspecified)	L major viab 86
CCCNC(=O)c1c(N)n(CC2CCCO2)c2nc3ccccc3nc12 (stereo unspecified)	none
O=C1NC(=O)C(=Cc2ccccc2OCCOc2ccc([N+](=O)[O-])cc2)C(=O)N1	L major viab 64 (no result: Mdm2 MdmX PPI, Beta apoptosis, T cruzi repl, SKKanGAS inh, CSC inhib)
CN1C(=O)C(=Cc2ccccc2OCc2ccc(C(=O)O)cc2)C(=O)N(C)C1=O	none
CCN(CC)CCC(=O)O[C@H]1CC[C@]2(C)C3CC[C@@]4(C)C(CC[C@]4(C)O)C3CC[C@H]2C1 (stereo partly specified)	none (no result: L major viab, T cruzi repl, SKKanGAS inh)
COc1cccc(N2CCN(Cc3ccc(Cl)cc3)CC2)c1	none (no result: SKKanGAS inh)
Nc1c(C(=O)OC2CCCCC2)c2nc3ccccc3nc2n1CC1CCCO1 (stereo unspecified)	L major viab 81 (no result: Beta apoptosis)
COc1ccc(OCC#CCN2CCCCCC2)cc1	L major viab 85
COC(=O)C1=C(c2ccc(S(C)(=O)=O)cc2)C[C@@H]2CC[C@H]1N2C(=O)NCCNC(C)=O	none (no result: L major viab)
Cc1ccc(OCCOc2cccc(C=C3C(=O)NC(=O)NC3=O)c2)cc1	none (no result: L major viab)
O=C1C2CCCN2C(c2ccncc2)N1c1ccc(Cl)c(Cl)c1 (stereo unspecified)	none (no result: CSC inhib)
O=P(Nc1ccccc1)(Nc1ccccc1)Oc1ccc(Cl)cc1	L major viab 71 | Lmaj promast 1uM inactive
c1ccc(CN2CCN(Cc3ccc4c(c3)OCCO4)CC2)cc1	L major viab 80
Nc1ccc(C2(c3ccc(N)cc3)CCCCC2)cc1	none
COC/C=C1\CN2C3C[C@@H]1[C@H]1COC4=Nc5cc(OC)c(OC)c(OC)c5[C@@]43C[C@@H]12	none (no result: L major viab)
COc1cccc(C2(O)CCN(Cc3ccncc3)CC2)c1	L major viab 92
CSc1ncc(Cl)c(C(=O)O)n1	none
CSc1ccc(C(=O)C2CCCN(C)C2)cc1 (stereo unspecified)	L major viab 72
C(#CCN1CCOCC1)COC/C=C/c1ccccc1	none
CN1C(=O)C(=Cc2ccccc2OCCOc2ccc([N+](=O)[O-])cc2)C(=O)N(C)C1=O	L major viab 78 (no result: Beta apoptosis)
Cc1nnc2n1-c1ccc(Br)cc1C(c1ccccc1Cl)=NC2	none
O=c1c2ccccc2nc(-c2ccccc2Cl)n1-c1cccc(O)c1	none (no result: L major viab)
O=C(NCC(c1cccnc1)N1CCN(c2ccc(F)cc2)CC1)Oc1ccccc1 (stereo unspecified)	L major viab 93 | Lmaj promast 1uM 78
CCOc1ccc(NC(=O)CCNC(=O)N2C[C@H]3C[C@@H](C2)c2cccc(=O)n2C3)cc1	none (no result: L major viab, Beta apoptosis)
CCOCCN1CCN(c2nnc3n2-c2ccc(Cl)cc2C(c2ccccc2Cl)=NC3)CC1	L major viab 99 | Lmaj promast 1uM 51
CC(C)OCCCNC(=O)c1c(N)n(CC2CCCO2)c2nc3ccccc3nc12 (stereo unspecified)	none
CC(C)OC(=O)c1c(N)n(CC2CCCO2)c2nc3ccccc3nc12 (stereo unspecified)	L major viab 52
O=C(O)[C@H]1C[C@@H]1[C@H](NP(=O)(c1ccccc1)c1ccccc1)c1ccccc1	none
COC(=O)C1=C(c2cc3ccccc3o2)C[C@@H]2CC[C@H]1N2C(=O)N1CCCC1	none (no result: L major viab)
CN(C)CC#CCC(O)(c1ccccc1)C1CCCC1 (stereo unspecified)	T cruzi repl 67
Cc1ccccc1CN1CCN(Cc2ccccc2)CC1	none
Cc1c(C=O)c2ccccc2n1Cc1ccc([N+](=O)[O-])cc1	none
COc1ccc(OCC#CCN2CCNCC2)cc1	none (no result: L major viab)
Clc1ccc(COC(Cn2ccnc2)c2ccc(Cl)cc2Cl)c(Cl)c1 (stereo unspecified)	L major viab 99, SKKanGAS inh 108, CSC inhib 102
CCOC(=O)c1c(C)[nH]c(C(=O)C(Cc2ccccc2)N(C)C)c1C (stereo unspecified)	L major viab 99 | Lmaj promast 1uM inactive
CC(C)Oc1ccc(CC2(CCc3ccncc3)C(=O)NC(=O)NC2=O)cc1	none (no result: L major viab)
Cc1ccc(NC(=O)CN2C(=O)CN=C(c3ccccc3)c3cc(Cl)ccc32)cc1	L major viab 61 (no result: Beta apoptosis, CSC inhib) | Lmaj promast 1uM inactive
COCCCN1CCN(c2nnc3n2-c2sc(Br)cc2C(c2ccccc2Cl)=NC3)CC1	L major viab 97 | Lmaj promast 1uM 79
C(#CCN1CCCCC1)COCc1ccccc1	L major viab 89 (no result: CSC inhib)
COc1cc(CC2(CCc3ccncc3)C(=O)N(C)C(=O)N(C)C2=O)cc(OC)c1OC	none
COc1ccccc1N1CCN(C2CCCN(C(=O)COc3ccccc3Cl)C2)CC1 (stereo unspecified)	none (no result: L major viab, Beta apoptosis, CSC inhib)
CCc1cccc(C)c1NC(=S)N1CC2CC(C1)c1cccc(=O)n1C2 (stereo unspecified)	none
OC(CC#CCN1CCCCCC1)(c1ccccc1)C1CCCC1 (stereo unspecified)	none (no result: L major viab)
CCn1ccnc1CN1CCCC(C(=O)c2ccc(SC)cc2)C1 (stereo unspecified)	none
